According to ChEMBL document CHEMBL1138298, “Synthesis and evaluation of 7H-8,9-dihydropyrano[2,3-c]imidazo[1,2-a]pyridines as potassium-competitive acid blockers” (J Med Chem, 2007):
Calls of active or inactive are those of the source. No cut-off for these calls is given here.

Experiments:
[1] = Dissociation constant, pKa of the compound; type: physicochemical
Method in brief: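 Potentiometric cosolvent titration in 0.15 mol/L KCl, pH 2.0-11.0, 25 °C, methanol as cosolvent in varying portions; titrants 0.5 mol/L KOH and HCl.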

[2] = test system: Rattus norvegicus; assay: Inhibition of pentagastrin-stimulated acid secretion in perfused Ghosh Schild rat stomach at 1 umol/kg, intraduodenal; type: functional; design: scale not given: the % may be the effect or the level left
Method in brief: (§1)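 Anaesthetised rat with perfused stomach: 37 °C saline at 0.5 mL/min. Effluent titrated to pH 7 with 0.01 N NaOH in 15-min fractions. Secretion driven by continuous iv pentagastrin, 1 µg/kg (1.65 mL/h). Compound given intraduodenally in 2.5 mL/kg volume 60 min after infusion start. Body temperature held at 37.8-38 °C.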

[3] = Inhibition of H+/K+ ATPase in hog gastric mucosa; type: tissue-based, Sus scrofa
Method in brief: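 Hog gastric mucosa H+/K+-ATPase (0.5-1 µg/100 µL, with nigericin 1:1) in 4 mM Pipes/8 mM Tris pH 7.4, 0.25 M sucrose, 1 mM MgCl2, stimulated by 1 mM KCl. Compound 1e-4 to 1e-9 M final from DMSO stocks. Started with 1 mM Na-ATP, 30 min room temperature. Phosphate read by malachite green at 680 nm after 15 min.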

[4] = Distribution coefficient, log D of the compound; type: physicochemical; settings: octanol/water
Method in brief: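 Distribution between 1-octanol and aqueous KCl measured by potentiometric titration over pH 2.0-11.0 at 25 °C.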

[5] = test system: Gastric gland; assay: Inhibition of acid secretion in rabbit intact gastric glands assessed as […] accumulation; type: functional, tissue-based; settings: Oryctolagus cuniculus
Method in brief: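 Isolated gastric glands in Krebs-Henseleit with 2 mg/mL rabbit serum albumin and 2 mg/mL glucose. Incubated 30 min at 37 °C, shaking, with 0.125 µM 14C-aminopyrine at pH 7.4, stimulated by 1 mM dibutyryl cAMP, inhibitor 3 nM-100 µM. Stopped by centrifugation. Accumulation taken from pellet/supernatant radioactivity ratio. IC50 from fitted inhibition equation.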

[6] = test system: Rattus norvegicus; assay: Inhibition of pentagastrin-stimulated acid secretion in perfused Ghosh Schild rat stomach at 3 umol/kg, intraduodenal; type: functional; design: scale not given: the % may be the effect or the level left; method in brief: as §1
[7] = test system: Rattus norvegicus; assay: Inhibition of pentagastrin-stimulated acid secretion in intraduodenally dosed perfused Ghosh Schild rat stomach; type: functional; settings: intraduodenal; method in brief: as §1

Structure (SMILES) | pKa [1] | pIC50 [3] | logD [4] | IC50 [5] [nM] | Activity [2] [%] | Activity [6] [%] | Activity [5] | ED50 [7] [µmol/kg]
CCOc1ccc(NC(=O)c2cn3c(C)c(C)nc3c3c2CCC(c2ccccc2)O3)cc1 (racemic) | 6.57 | > 6 | 4.3 | 200 | 33 | – | – | –
Cc1nc2c3c(ccn2c1C)CCC(c1ccccc1)O3 (racemic) | 7.73 | 6.9 | 3.5 | 316 | 26 | – | – | –
Cc1nc2c3c(c(C(N)=O)cn2c1C)CCC(c1ccccc1)O3 (racemic) | 6.52 | 5.9 | 2.53 | 2510 | – | – | – | 0.8
Cc1nc2c3c(c(C(=O)N(C)C)cn2c1C)CC[C@@H](c1ccccc1F)O3 | – | 6.3 | – | 79.4 | – | – | – | 0.2
Cc1nc2c3c(c(C(N)=O)cn2c1C)CC[C@@H](c1ccccc1)O3 | – | – | – | 1580 | – | – | – | 1
Cc1nc2c3c(c(C(=O)NC4CC4)cn2c1C)CC[C@@H](c1ccccc1)O3 | – | 5.7 | – | 100 | – | – | – | 0.25
Cc1nc2c3c(c(C(=O)N(C)C)cn2c1C)CCC(c1ccc(F)cc1)O3 (racemic) | 6.74 | 6.2 | 2.78 | 398 | – | – | – | 0.35
CCN(CC)C(=O)c1cn2c(C)c(C)nc2c2c1CCC(c1ccccc1)O2 (racemic) | 6.75 | 5.2 | 3.2 | 794 | 23 | – | – | –
Cc1nc2c3c(c(C4=NCCO4)cn2c1C)CCC(c1ccccc1)O3 (racemic) | – | 6 | – | 794 | – | – | – | 2
Cc1nc2c3c(c(C(=O)N4CCC4)cn2c1C)CC[C@H](c1ccccc1)O3 | – | 5.1 | – | 1580 | – | 37 | – | –
Cc1nc2c3c(c(C(=O)N(C)C)cn2c1C)CC[C@H](c1ccc(F)cc1)O3 | – | 5.7 | – | 1000 | – | – | – | 1.5
Cc1ccccc1C1CCc2c(C(=O)N(C)C)cn3c(C)c(C)nc3c2O1 (racemic) | 6.74 | 6.2 | 2.76 | 200 | – | – | – | 0.4
Cc1nc2c3c(c(C(=O)N(C)C)cn2c1C)CC[C@@H](c1ccc(F)cc1)O3 | – | 6.5 | – | 158 | – | – | – | 0.25
Cc1nc2c3c(c(C(=O)NC4CC4)cn2c1C)CCC(c1ccccc1)O3 (racemic) | 6.69 | 6 | 3.22 | 1000 | 82 | – | – | –
Cc1ccccc1[C@H]1CCc2c(C(=O)N(C)C)cn3c(C)c(C)nc3c2O1 | – | 6.1 | – | 251 | – | – | – | 1.3
Cc1nc2c3c(c(C(N)=O)cn2c1C)CC[C@H](c1ccccc1)O3 | – | – | – | 25100 | – | 30 | – | –

Structure (SMILES) | pKa [1] | pIC50 [3] | logD [4] | IC50 [5] [nM] | Activity [2] [%] | Activity [6] [%] | Activity [5] | ED50 [7] [µmol/kg]
CON(C)C(=O)c1cn2c(C)c(C)nc2c2c1CCC(c1ccccc1)O2 (racemic) | 6.49 | 5.8 | 2.6 | 398 | – | – | – | 0.4
CON(C)C(=O)c1cn2c(C)c(C)nc2c2c1CC[C@@H](c1ccccc1)O2 | – | 5.6 | – | – | – | – | – | 0.4
Cc1nc2c3c(c(C(=O)N4CC4)cn2c1C)CCC(c1ccccc1)O3 (racemic) | 6.63 | 5.3 | 2.9 | 398 | 35 | – | – | –
Cc1nc2c3c(c(C(=O)N4CCC4)cn2c1C)CCC(c1ccccc1)O3 (racemic) | 6.64 | 6.2 | 2.6 | 398 | 75 | – | – | –
CON(C)C(=O)c1cn2c(C)c(C)nc2c2c1CC[C@H](c1ccccc1)O2 | – | 4.5 | – | – | – | 20 | – | –
Cc1nc2c3c(c(C(=O)Nc4ccccc4)cn2c1C)CCC(c1ccccc1)O3 (racemic) | 6.59 | 5.5 | 5 | 251 | – | – | – | 0.3
Cc1nc2c3c(c(C(=O)N(C)C)cn2c1C)CCC(c1cccs1)O3 (racemic) | 6.64 | 5.3 | 2.05 | 631 | 46 | – | – | –
Cc1ccccc1[C@@H]1CCc2c(C(=O)N(C)C)cn3c(C)c(C)nc3c2O1 | – | 6.3 | – | 251 | – | – | – | 0.4
Cc1nc2c3c(c(C(=O)N4CCC4)cn2c1C)CC[C@@H](c1ccccc1)O3 | – | 6.4 | – | 50.1 | – | – | – | 0.2
CNC(=O)c1cn2c(C)c(C)nc2c2c1CCC(c1ccccc1)O2 (racemic) | 6.74 | 5.6 | 2.8 | 1000 | – | – | – | 0.6
Cc1nc2c3c(c(C(=O)N4CCCC4)cn2c1C)CC[C@@H](c1ccccc1)O3 | – | 6.4 | – | 200 | – | – | – | 1
Cc1nc2c3c(c(C(=O)N4CCNCC4)cn2c1C)CCC(c1ccccc1)O3 (racemic) | 6.44 | 5.3 | 1.53 | – | 36 | – | inactive | –
Cc1nc2c3c(c(C(=O)N4CCCC4)cn2c1C)CCC(c1ccccc1)O3 (racemic) | 6.73 | 5.8 | 2.83 | 316 | 47 | – | – | –
Cc1nc2c3c(c(C(=O)N(C)C)cn2c1C)CCC(c1ccccc1F)O3 (racemic) | 6.78 | 5.9 | 2.8 | 631 | 73 | – | – | –
CCOC(=O)c1cn2c(C)c(C)nc2c2c1CCC(c1ccccc1)O2 (racemic) | 6.35 | 6 | 4.56 | 2510 | 34 | – | – | –
Cc1nc2c3c(c(C(=O)NC4CCC4)cn2c1C)CCC(c1ccccc1)O3 (racemic) | 6.68 | 5.2 | 3.76 | 398 | 26 | – | – | –

Further lines, with some results ahead:

pKa [1] | pIC50 [3] | logD [4] | IC50 [5] [nM] | Structure (SMILES) | Activity [2] [%] | Activity [6] [%] | Activity [5] | ED50 [7] [µmol/kg]
– | < 4 | – | 31600 | Cc1nc2c3c(c(C(=O)N(C)C)cn2c1Br)CC[C@H](c1ccccc1)O3 | – | 38 | – | –
3.2 | 6.2 | 3.2 | – | CC#CC(=O)c1c(C)nc2c3c(c(C(=O)N(C)C)cn12)CCC(c1ccccc1)O3 (racemic) | 43 | – | inactive | –
4.09 | 5 | 1.8 | – | Cc1nc2c3c(c(C(=O)N(C)C)cn2c1CN(C)C)CCC(c1ccccc1)O3 (racemic) | 20 | – | – | –
– | 5.4 | – | 2510 | Cc1nc2c3c(c(C(=O)N(C)C)cn2c1C)CC[C@H](c1ccccc1)O3 | – | 36 | – | –
– | 5 | – | 6310 | Cc1nc2c3c(c(C(=O)N(C)C)cn2c1Br)CC[C@@H](c1ccccc1)O3 | – | – | – | 1.5
6.7 | 5 | 3 | 2000 | CCc1c(C)nc2c3c(c(C(=O)N(C)C)cn12)CCC(c1ccccc1)O3 (racemic) | 30 | – | – | –
– | 6.8 | – | 200 | Cc1nc2c3c(c(C(=O)N(C)C)cn2c1C)CC[C@@H](c1ccccc1)O3 | – | – | – | 0.22
5.86 | 5.6 | 1.52 | 31600 | Cc1nc2c3c(c(C(=O)N(C)C)cn2c1CO)CCC(c1ccccc1)O3 (racemic) | 55 | – | – | –
– | 5.8 | – | 7940 | Cc1nc2c3c(c(C(=O)N(C)C)cn2c1CO)CC[C@@H](c1ccccc1)O3 | – | – | – | 5
– | 4.2 | – | – | Cc1nc2c3c(c(C(=O)N(C)C)cn2c1CO)CC[C@H](c1ccccc1)O3 | – | – | inactive | > 6
– | 5.5 | – | 1260 | CCc1c(C)nc2c3c(c(C(=O)N(C)C)cn12)CC[C@@H](c1ccccc1)O3 | – | – | – | 1.2
– | < 4 | – | – | CC(=O)c1c(C)nc2c3c(c(C(=O)N(C)C)cn12)CC[C@@H](c1ccccc1)O3 | – | – | inactive | 0.1
3.73 | < 4 | 2.55 | – | CC(=O)c1c(C)nc2c3c(c(C(=O)N(C)C)cn12)CCC(c1ccccc1)O3 (racemic) | 55 | – | inactive | –
7.15 | 5.8 | 2.83 | 501 | Cc1nc2c3c(c(C(=O)N(C)C)cn2c1C)CCC(c1ccccc1)O3 (racemic) | – | – | – | 0.5
5.58 | < 4 | 2.5 | – | CC#CC(O)c1c(C)nc2c3c(c(C(=O)N(C)C)cn12)CCC(c1ccccc1)O3 (racemic) | 22 | – | – | –
4.68 | 4.9 | 3.2 | 12600 | Cc1nc2c3c(c(C(=O)N(C)C)cn2c1Br)CCC(c1ccccc1)O3 (racemic) | – | – | – | 1
